The record followed here is ChEMBL document CHEMBL4834429, “Discovery of Nanomolar Melanocortin-3 Receptor (MC3R)-Selective Small Molecule Pyrrolidine Bis-Cyclic Guanidine Agonist Compounds Via a High-Throughput "Unbiased" Screening Campaign” (J Med Chem, 2021).

Assay type in all cases: functional, cell-based
The target in experiment [1] is T1, Melanocyte-stimulating hormone receptor (Mus musculus, UniProt Q01727). In words: Agonist activity at mouse melanocortin receptor 1 expressed in HEK293 cells assessed as stimulation of intracellular cAMP accumulation incubated for 24 hrs by beta-galactosidase reporter gene assay. On the technique in general: Changes in cAMP serve as a functional read-out for many G protein-coupled receptors.
T1 sequence (Q01727 whole entry): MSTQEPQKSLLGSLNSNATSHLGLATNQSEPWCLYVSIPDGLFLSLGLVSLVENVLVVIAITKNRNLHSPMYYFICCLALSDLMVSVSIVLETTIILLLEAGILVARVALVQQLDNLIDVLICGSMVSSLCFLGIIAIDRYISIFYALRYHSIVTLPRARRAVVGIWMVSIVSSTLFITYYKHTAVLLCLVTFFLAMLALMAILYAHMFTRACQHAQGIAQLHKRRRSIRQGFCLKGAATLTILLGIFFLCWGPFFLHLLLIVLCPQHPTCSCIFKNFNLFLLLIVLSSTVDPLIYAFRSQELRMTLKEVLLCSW

Another experiment concerns the target Melanocortin receptor 5 (Mus musculus, UniProt P41149). In words: Agonist activity at mouse melanocortin receptor 5 expressed in HEK293 cells assessed as stimulation of intracellular cAMP accumulation incubated for 24 hrs by beta-galactosidase reporter gene assay.
The target of experiment [2] is Melanocortin receptor 4 (Mus musculus) (UniProt P56450). In words: Agonist activity at mouse melanocortin receptor 4 expressed in HEK293 cells assessed as stimulation of intracellular cAMP accumulation at 10 uM incubated for 24 hrs by beta-galactosidase reporter gene assay relative to control. In outline: (§1)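 After lysis, ONPG hydrolysis was read at 405 nm and normalized to Bradford protein and maximal NDP-MSH response. Duplicates, ≥3 independent experiments; 100 μM dropped from fits where toxic.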
Chain of Melanocortin receptor 4 (Mus musculus) (P56450 whole entry): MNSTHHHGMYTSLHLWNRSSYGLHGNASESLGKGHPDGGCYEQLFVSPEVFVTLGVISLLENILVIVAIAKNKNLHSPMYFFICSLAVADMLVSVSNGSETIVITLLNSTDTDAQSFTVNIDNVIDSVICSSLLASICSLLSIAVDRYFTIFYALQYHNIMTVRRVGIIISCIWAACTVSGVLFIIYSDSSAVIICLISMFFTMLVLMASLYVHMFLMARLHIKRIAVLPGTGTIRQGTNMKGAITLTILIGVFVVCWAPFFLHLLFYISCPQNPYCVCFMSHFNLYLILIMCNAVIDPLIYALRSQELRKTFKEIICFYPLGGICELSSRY

Experiment [3] deals with T2, Melanocortin receptor 4 (Mus musculus, UniProt P56450). In words: Antagonist activity at mouse melanocortin receptor 4 expressed in HEK293 cells assessed as inhibition of NDP-MSH-induced intracellular cAMP accumulation incubated for 24 hrs by beta-galactosidase reporter gene assay. To be noted: read-out: pA2 (converted).
T2 sequence (P56450 whole entry): as above
The target of experiment [4] is T2, Melanocortin receptor 4. In words: Agonist activity at mouse melanocortin receptor 4 expressed in HEK293 cells assessed as stimulation of intracellular cAMP accumulation incubated for 24 hrs by beta-galactosidase reporter gene assay. In outline: as §1
The target in experiment [5] is T3, Melanocortin receptor 3 (Mus musculus, UniProt P33033). In words: Agonist activity at mouse melanocortin receptor 3 expressed in HEK293 cells assessed as stimulation of intracellular cAMP accumulation incubated for 24 hrs by beta-galactosidase reporter gene assay.
T3 sequence (P33033 whole entry): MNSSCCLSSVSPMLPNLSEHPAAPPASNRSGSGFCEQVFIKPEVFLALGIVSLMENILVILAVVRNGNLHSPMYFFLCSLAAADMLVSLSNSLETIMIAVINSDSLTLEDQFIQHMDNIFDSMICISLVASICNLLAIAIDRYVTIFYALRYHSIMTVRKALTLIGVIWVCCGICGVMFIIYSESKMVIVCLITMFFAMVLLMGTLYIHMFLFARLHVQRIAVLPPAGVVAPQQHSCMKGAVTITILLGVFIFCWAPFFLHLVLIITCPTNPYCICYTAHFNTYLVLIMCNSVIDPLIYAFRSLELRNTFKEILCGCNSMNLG
The target in experiment [6] is T3, Melanocortin receptor 3. In words: Antagonist activity at mouse melanocortin receptor 3 expressed in HEK293 cells assessed as inhibition of NDP-MSH-induced intracellular cAMP accumulation incubated for 24 hrs by beta-galactosidase reporter gene assay.
Experiment [7] deals with Melanocyte-stimulating hormone receptor (Mus musculus) (UniProt Q01727). In words: Agonist activity at mouse melanocortin receptor 1 expressed in HEK293 cells assessed as stimulation of intracellular cAMP accumulation at 10 uM incubated for 24 hrs by beta-galactosidase reporter gene assay relative to control. To be noted: filed as agonist. In outline: as §1
Chain of Melanocyte-stimulating hormone receptor (Mus musculus) (Q01727 whole entry, looked up): as the sequence (Q01727 whole entry) above
The target in experiment [8] is Melanocortin receptor 5 (Mus musculus) (UniProt P41149). In words: Agonist activity at mouse melanocortin receptor 5 expressed in HEK293 cells assessed as stimulation of intracellular cAMP accumulation at 10 uM incubated for 24 hrs by beta-galactosidase reporter gene assay relative to control. To be noted: filed as agonist, time 6.0 hrs, in the assay text read “6 hrs” for “24 hrs”. In outline: as §1
Chain of Melanocortin receptor 5 (Mus musculus) (P41149 whole entry): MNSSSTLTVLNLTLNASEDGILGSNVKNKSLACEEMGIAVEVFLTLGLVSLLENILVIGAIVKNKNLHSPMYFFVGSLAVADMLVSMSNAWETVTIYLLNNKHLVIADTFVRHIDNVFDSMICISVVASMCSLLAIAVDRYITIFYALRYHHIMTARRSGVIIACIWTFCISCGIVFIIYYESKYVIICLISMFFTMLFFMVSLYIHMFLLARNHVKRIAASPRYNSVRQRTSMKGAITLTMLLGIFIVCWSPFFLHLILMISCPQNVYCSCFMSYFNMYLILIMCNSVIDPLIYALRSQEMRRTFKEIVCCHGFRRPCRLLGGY

Experiment [9] deals with T1, Melanocyte-stimulating hormone receptor. In words: Antagonist activity at mouse melanocortin receptor 1 expressed in HEK293 cells assessed as inhibition of NDP-MSH-induced intracellular cAMP accumulation incubated for 24 hrs by beta-galactosidase reporter gene assay.

Chain of Melanocortin receptor 5 (P41149 whole entry): as above

By EC50 is commonly meant the concentration at which the effect is half-maximal. Broadly, the Emax is the maximal effect, on the per cent scale that the assay sets. Consider `CC(C)[C@@H]1CNC(=N)N1C[C@@H]1CCCN1C[C@@H](Cc1ccccc1)N1C[C@@H]([C@@H](C)O)N(CC23CC4CC(CC(C4)C2)C3)C1=N`, for which the EC50 was determined as 0.44 µM in experiment [1], 0.18 µM on Melanocortin receptor 5, 0.58 µM on Melanocortin receptor 4 [4] and 0.36 µM on Melanocortin receptor 3 [5]. In [2] (filed as agonist), the Emax came to 75%. Also, the Kb at Melanocortin receptor 4 [3] is 1.58 µM.

As for `CC(C)CCCN1C(=N)N([C@H](Cc2ccccc2)CN2CCC[C@H]2CN2C(=N)NC[C@H]2CC(C)C)C[C@H]1[C@@H](C)O`, the EC50 on Melanocortin receptor 3 [6] was > 100 µM. Moreover, the Emax was determined as 62% in experiment [7] and 77% in experiment [8].

For `CC(C)CCCN1C(=N)N([C@H](Cc2ccccc2)CN2CCC[C@H]2CN2C(=N)NC[C@H]2C(C)C)C[C@H]1C(C)C`, the EC50 on Melanocortin receptor 3 [6] is > 100 µM; in [1] it was 10.2 µM; at Melanocortin receptor 5, 1.6 µM. The Emax in [2] came out at 21%.

As for `CCC[C@@H]1CN([C@H](Cc2ccccc2)CN2CCC[C@H]2CN2C(=N)NC[C@H]2C(C)C)C(=N)N1CCCC(C)C`, the figures for the EC50 (on Melanocortin receptor 3 [6]; in experiment [1]; at Melanocortin receptor 5) were > 100 µM, 22.9 µM and 2.03 µM, respectively. Also, the maximal response (Emax) in experiment [2] (filed as agonist) was found to be 41%.

With `CC(C)CCCN1C(=N)N([C@H](Cc2ccccc2)CN2CCC[C@H]2CN2C(=N)NC[C@H]2C(C)C)C[C@H]1[C@@H](C)O`, on Melanocortin receptor 3 [6], the EC50 was > 100 µM. Besides, the Emax is 51% in experiment [7] and 40% in experiment [8].

With `CCC[C@@H]1CN([C@H](Cc2ccccc2)CN2CCC[C@H]2CN2C(=N)NC[C@H]2CC(C)C)C(=N)N1CCCC(C)C`, the EC50 is > 100 µM on Melanocortin receptor 3 [6], > 100 µM in experiment [9] and 2.18 µM on Melanocortin receptor 5. Besides, the Emax in [2] (filed as agonist) came out at 51%.
